The structures appear in SMILES notation. pIC50: −log10 of the molar value.

One assay addresses T1, Secreted chorismate mutase (Mycobacterium tuberculosis, UniProt P9WIB9).
T1 sequence (P9WIB9 whole entry): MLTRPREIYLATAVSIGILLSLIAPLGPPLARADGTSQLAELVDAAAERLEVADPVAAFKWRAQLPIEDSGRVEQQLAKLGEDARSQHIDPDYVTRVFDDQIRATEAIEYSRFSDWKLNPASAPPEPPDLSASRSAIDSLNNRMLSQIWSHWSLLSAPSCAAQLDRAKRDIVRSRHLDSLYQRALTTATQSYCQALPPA
Nature of the assay: (§1) Inhibition of Mycobacterium tuberculosis chorismate mutase expressed in Escherichia coli BL21 assessed as conversion of chorismate to prephenate after 5 mins by Spectrophotometry.
With `Fc1cc2[nH]cc(-c3nc4ccccc4nc3Cl)c2cc1F`, the pIC50 is 4.70.

Another assay concerns the target T2, Secreted chorismate mutase (Mycobacterium tuberculosis) (UniProt P9WIB9).
T2 sequence (whole entry): T1 sequence (P9WIB9 whole entry)
The description is as §1.
Consider `Fc1cc2[nH]cc(-c3nc4ccccc4nc3Cl)c2cc1F`, for which the inhibition entry is “Dose-dependent effect”.

In a further assay the target is T2, Secreted chorismate mutase (Mycobacterium tuberculosis). Nature of the assay: Inhibition of Mycobacterium tuberculosis chorismate mutase expressed in Escherichia coli BL21 assessed as conversion of chorismate to prephenate at 50 uM after 5 mins by Spectrophotometry. An outline of the steps:
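MtCM purified by Ni-NTA from BL21(DE3) carrying pET22b/MtCM; 180 pmol started on 4 mM chorismate (Tris-HCl pH 7.5, EDTA, BSA, β-mercaptoethanol) with effector at 50 μM, 37 °C, 5 min, quenched with 1 N HCl. Absorbance at 274 nm, corrected for compound and no-enzyme blanks; % inhibition = 100 − residual activity.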
Turning to `COc1ccc2[nH]cc(-c3nc4ccccc4nc3Cl)c2c1`, the inhibition came to 36%.
For `Fc1cc2[nH]cc(-c3nc4ccccc4nc3-c3c[nH]c4ccc(Br)cc34)c2cc1F`, the inhibition was determined as 27%.
On to `Oc1ccc(-c2nc3ccccc3nc2-c2c[nH]c3ccc(Br)cc23)c(O)c1`, for which the inhibition came to 21%.
For `COc1ccc2c(-c3nc4ccccc4nc3Cl)c[nH]c2c1`, the inhibition came out at 42%.
With `COc1ccc2c(-c3nc4ccccc4nc3-c3c[nH]c4ccccc34)c[nH]c2c1`, the inhibition amounted to 45%.
As to `Oc1ccc(-c2nc3ccccc3nc2Cl)c(O)c1`, the inhibition stood at 31%.
With `Fc1cc2[nH]cc(-c3nc4ccccc4nc3Cl)c2cc1F`, the inhibition amounted to 64%.
With `Brc1ccc2[nH]cc(-c3nc4ccccc4nc3-c3c[nH]c4ccccc34)c2c1`, the inhibition was found to be 31%.
With `Oc1ccc(-c2nc3ccccc3nc2Cl)c2ccccc12`, the inhibition is 35%.
Still for that read-out and setting: next, `Oc1ccc2ccccc2c1-c1nc2ccccc2nc1-c1c[nH]c2ccc(Br)cc12`: 35%.

For the origin of these results see ChEMBL document CHEMBL1944518, “AlCl3 induced (hetero)arylation of 2,3-dichloroquinoxaline: a one-pot synthesis of mono/disubstituted quinoxalines as potential antitubercular agents” (Bioorg Med Chem, 2012).
